Assay [1] has as its system Escherichia coli. Description: Bactericidal activity against ampicillin/trimethoprim/nalidixic acid-resistant Escherichia coli 118 by agar plating method. It is filed as functional.
Assay [2] concerns Escherichia coli. Description: Bactericidal activity against gentamicin/kanamycin/tetracycline/nalidixic acid-resistant Escherichia coli 360 by agar plating method. It is filed as functional.
The test system of assay [3] is Escherichia coli. Briefly: Bactericidal activity against chloramphenicol/ampicillin/kanamycin/trimethoprim/ciprofloxacin/nalidixic acid-resistant Escherichia coli 151 by agar plating method. It is filed as functional.
In assay [4] the test system is Escherichia coli. Briefly: Bactericidal activity against ampicillin/chloramphenicol/ciprofloxacin/gentamicin/tetracycline-resistant Escherichia coli 401 by agar plating method. It is filed as functional.
A short description of assay [5]: Inhibition of Escherichia coli DNA topoisomerase-1A using supercoiled pHOT1 plasmid DNA as substrate assessed as inhibition of DNA relaxation after 30 mins by agarose gel electrophoresis. An outline of the steps:
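Supercoiled plasmid DNA incubated with E. coli Topo IA in the presence of compound at […]. Relaxation products were resolved by electrophoresis on 1% agarose gel.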

The species entered for assay [6] is Homo sapiens. Description: Inhibition of human DNA topoisomerase-1B using supercoiled pHOT1 plasmid DNA as substrate assessed as inhibition of DNA relaxation at 100 uM after 30 mins by agarose gel electrophoresis.
For assay [7], the system named is Escherichia coli. Briefly: Bactericidal activity against Escherichia coli DH5[alpha] by agar plating method. Type of assay: functional.
The subject of assay [8] is Escherichia coli. Description: Antibacterial activity against chloramphenicol/ampicillin/trimethoprim/ciprofloxacin/nalidixic acid-resistant Escherichia coli 59 assessed as growth inhibition after 18 to 24 hrs by broth microdilution method. Type of assay: functional. A general note: Broth dilution looks for growth in wells or tubes with falling amounts of substance.
Assay [9] deals with Escherichia coli. Briefly: Bactericidal activity against multidrug-resistant Escherichia coli IP9 isolated from water source by agar plating method.
In assay [10] the test system is Escherichia coli. Briefly: Bactericidal activity against multidrug-resistant Escherichia coli IS 54 isolated from water source by agar plating method. As to conditions: IS 54, Water.
Assay [11] deals with Escherichia coli. Briefly: Bactericidal activity against ampicillin/chloramphenicol/tetracycline/trimethoprim/ciprofloxacin-resistant Escherichia coli KK45 isolated from water source by agar plating method.
The test system of assay [12] is Escherichia coli. Description: Antibacterial activity against multidrug-resistant Escherichia coli IS 54 isolated from water source assessed as growth inhibition after 18 to 24 hrs by broth microdilution method. As to conditions: IS 54, Water.
In assay [13] the test system is Escherichia coli. Description: Bactericidal activity against cefazolinl/ampicillin/piperacillin/cefuroxime/cefepime/cefotaxime/tetracycline/ciprofloxacin-resistant Escherichia coli NG3 isolated from water source by agar plating method.
Assay [14] deals with Escherichia coli. Description: Antibacterial activity against ampicillin/tetracycline/piperacillin-resistant Escherichia coli WB31 isolated from water source assessed as growth inhibition after 18 to 24 hrs by broth microdilution method.
The test system of assay [15] is Escherichia coli. Description: Inhibition of Escherichia coli DNA topoisomerase-1A using supercoiled pHOT1 plasmid DNA as substrate assessed as inhibition of DNA relaxation at 5 to 100 uM after 30 mins by agarose gel electrophoresis in presence of 25 mM MgCl2.
The nature of assay [16]: Binding affinity to d(ATATATATATATAT)2 DNA (unknown origin) by fluorescence spectroscopic analysis. A digest of the protocol: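 Fluorescence titration of the compound with a poly(AT) DNA sequence, with the binding constant derived from the titration.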
Assay [17] relates to Escherichia coli. Description: Binding affinity to Escherichia coli DNA topoisomerase-1A by isothermal titration calorimetric analysis in presence of MgCl2/KCl. A digest of the protocol: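 Isothermal titration calorimetry with sequential injections of EcTopo 1A into the compound solution. Raw heats were corrected using injections of identical amounts of EcTopo 1A into buffer alone. Binding affinity constant and binding free energy were derived from the thermogram.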

The subject of assay [18] is Escherichia coli. Description: Antibacterial activity against Escherichia coli ATCC 25922 in iv dosed Balb/c systemic infection model assessed as increase in survival administered single bolus dose measured every day for 7 days. Type of assay: functional. An outline of the steps:
(§1)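 Mice were infected intraperitoneally with E. coli ATCC 25922 suspended in saline. Treatment was a single bolus intravenous tail-vein injection at 3, 5 or 7 mg/kg body weight, dissolved in sterile water. A vehicle-only group served as control. Survival was monitored after infection.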

For assay [19], the system named is Escherichia coli. Description: Antibacterial activity against Escherichia coli ATCC 25922 in Balb/c systemic infection model assessed as increase in survival at 7 mg/kg, iv administered single bolus dose measured every day for 7 days relative to vehicle-treated control. It is filed as functional. The conditions noted are these: ATCC 25922, in Mus musculus, 168 h. A digest of the protocol: as §1

The test system of assay [20] is Escherichia coli. Briefly: Antibacterial activity against Escherichia coli ATCC 25922 in iv dosed Balb/c neutropenic thigh infection model assessed as concentration required to cause 1 log10CFU reduction per gram of thigh administered as single bolus dose at 2 hrs post inoculation measured after 24 hrs. Type of assay: functional. An outline of the steps:
(§2)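 Neutropenic thigh infection with E. coli ATCC 25922. Compound was dosed at 3 and 5 mg/kg body weight/day. Read-out was thigh bacterial burden, expressed as log reduction and compared with the static level.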

Assay [21] has as its system Escherichia coli. Description: Antibacterial activity against Escherichia coli ATCC 25922 in iv dosed Balb/c neutropenic thigh infection model assessed as concentration required to cause 3 log10CFU reduction per gram of thigh administered as single bolus dose at 2 hrs post inoculation measured after 24 hrs. Type of assay: functional. An outline of the steps:
as §2

The subject of assay [22] is Escherichia coli. Description: Antibacterial activity against Escherichia coli ATCC 25922 in iv dosed Balb/c neutropenic thigh infection model assessed as reduction of bacterial burden in thigh administered as single bolus dose at 2 hrs post inoculation measured after 24 hrs. Type of assay: functional. An outline of the steps:
as §2

pIC50: −log10 of the molar value. Converted amounts (≈) assume the structure as drawn. The source made the active and inactive calls. The calls are words filed in the database; no cut-off is given here.

The MBC is the lowest tested concentration that kills the bacteria rather than only halting them. The term pIC50 denotes the IC50 on a negative log10 scale, so that one unit is a factor of ten. By MIC50 is commonly meant an inhibitory concentration at the 50% level, which refers to growth in some studies and to a panel of isolates in others. The term MIC90 denotes the lowest concentration that inhibits either 90% of growth or 90% of the strains tested, depending on the study. As a reminder, the ED50 is the dose that gives a 50% effect, or the effect in half of the subjects.

For the compound `COc1ccc(-c2nc3ccc(-c4nc5ccc(N6CCN(c7ccncc7)CC6)cc5[nH]4)cc3[nH]2)cc1OC`, the MBC in assay [1] is 2 µg/mL (≈ 3.76 µM); in [2] it was 2 µg/mL (≈ 3.76 µM); in [3] it was 2 µg/mL (≈ 3.76 µM); in [4] it was 2 µg/mL (≈ 3.76 µM); in [7], 1 µg/mL (≈ 1.88 µM); in assay [9], 4 µg/mL (≈ 7.52 µM). The minimal bactericidal concentration (MBC) is 2 µg/mL (≈ 3.76 µM) in assay [10], 4 µg/mL (≈ 7.52 µM) in [11] and 2 µg/mL (≈ 3.76 µM) in assay [13]. Also, the negative logarithm of the IC50 (pIC50) in assay [5] was 5.21. The inhibition result in [6] was “inactive”. The MIC50 in [8] was 1 µg/mL (≈ 1.88 µM); in [12] it was 1 µg/mL (≈ 1.88 µM); in assay [14], 2 µg/mL (≈ 3.76 µM). Also, the values for the MIC90 in [8], in assay [12] and in assay [14] were 3.6 µg/mL (≈ 6.77 µM), 1.7 µg/mL (≈ 3.2 µM) and 3.7 µg/mL (≈ 6.96 µM), respectively.
`CCOc1ccc(-c2nc3ccc(-c4nc5ccc(N6CCN(CC)CC6)cc5[nH]4)cc3[nH]2)cc1`: the MBC in assay [1] turned out to be 2 µg/mL (≈ 4.29 µM); in assay [2], 64 µg/mL (≈ 137 µM); in assay [3], 8 µg/mL (≈ 17.1 µM); in assay [4] it was 4 µg/mL (≈ 8.57 µM); in assay [7], 1 µg/mL (≈ 2.14 µM); in assay [9] it was 8 µg/mL (≈ 17.1 µM). Moreover, the MBC in assay [10], in assay [11] and in assay [13] was 8 µg/mL (≈ 17.1 µM) in each case. In addition, the negative-log IC50 (pIC50) in [5] was 5.24. Moreover, the inhibition entry in [6] is “Active”. Also, the MIC50 in assay [8], in [12] and in [14] was 4 µg/mL (≈ 8.57 µM) in each case. Further, the results for the MIC90 in [8], in assay [12] and in [14] were 7.4 µg/mL (≈ 15.9 µM), 7.1 µg/mL (≈ 15.2 µM) and 7.2 µg/mL (≈ 15.4 µM), respectively.
In the case of `CCCN1CCN(c2ccc3nc(-c4ccc5nc(-c6ccc(OCC)cc6)[nH]c5c4)[nH]c3c2)CC1`, the MBC in [1] amounted to 2 µg/mL (≈ 4.16 µM); in assay [2], 2 µg/mL (≈ 4.16 µM); in assay [3], 2 µg/mL (≈ 4.16 µM); in assay [4] it was 2 µg/mL (≈ 4.16 µM); in assay [7], 0.2 µg/mL (≈ 0.416 µM); in assay [9], 4 µg/mL (≈ 8.32 µM). Also, the minimal bactericidal concentration (MBC) in assay [10], in assay [11] and in [13] was 2 µg/mL (≈ 4.16 µM) each time. In addition, the pIC50 in assay [5] is 5.70. Besides, the inhibition entry in assay [15] was “Active”. In [6], the inhibition result is “inactive”. Besides, the K in assay [16] worked out at 7 ×10⁷ /M. Moreover, in [17], the Ka came to 6.8 ×10⁶ /M. Further, the Activity entry in assay [18] was “Dose-dependent effect”; in assay [20] it was 3 mg/kg/day; in assay [21] it was 5 mg/kg/day; in assay [22], “Dose-dependent effect”. Moreover, the 50% effective dose (ED50) in [18] (ATCC 25922, in Mus musculus, 168 h) turned out to be 5 mg/kg. The survival at 7 mg/kg in assay [19] was 75%. The MIC50 in [22] (ATCC 25922, Thigh) was 0.2 µg/mL (≈ 0.416 µM); in [8] it was 2 µg/mL (≈ 4.16 µM); in [12], 0.5 µg/mL (≈ 1.04 µM); in assay [14], 0.5 µg/mL (≈ 1.04 µM). The figures for the MIC90 in [8], in [12] and in assay [14] were 3.4 µg/mL (≈ 7.07 µM), 1.6 µg/mL (≈ 3.33 µM) and 1.7 µg/mL (≈ 3.54 µM), respectively.
As for `COc1ccc(-c2nc3ccc(-c4nc5ccc(N6CCN(c7ncccn7)CC6)cc5[nH]4)cc3[nH]2)cc1OC`, the MBC in assay [1] turned out to be 8 µg/mL (≈ 15 µM); in assay [3] it was 32 µg/mL (≈ 60.1 µM); in assay [4], 32 µg/mL (≈ 60.1 µM); in [7], 4 µg/mL (≈ 7.51 µM); in [10] it was 64 µg/mL (≈ 120 µM); in assay [11], 32 µg/mL (≈ 60.1 µM). In assay [13], this compound yielded an MBC of 32 µg/mL (≈ 60.1 µM). Also, in [5], the pIC50 was 5.21. Besides, the inhibition result in assay [6] is “Active”. The MIC50 in assay [8] is 16 µg/mL (≈ 30 µM); in assay [12] it was 32 µg/mL (≈ 60.1 µM); in assay [14], 16 µg/mL (≈ 30 µM). The MIC90 was 30.2 µg/mL (≈ 56.7 µM) in assay [8], 61.6 µg/mL (≈ 116 µM) in assay [12] and 30.2 µg/mL (≈ 56.7 µM) in [14].
For `CCOc1ccc(-c2nc3ccc(-c4nc5ccc(N6CCN(CCN(C)C)CC6)cc5[nH]4)cc3[nH]2)cc1`, the MBC was 16 µg/mL (≈ 31.4 µM) in assay [1]; 128 µg/mL (≈ 251 µM) in assay [2]; 64 µg/mL (≈ 126 µM) in assay [3]; 32 µg/mL (≈ 62.8 µM) in assay [4]; 2 µg/mL (≈ 3.92 µM) in assay [7]; 128 µg/mL (≈ 251 µM) in assay [9]. Moreover, the MBC is 64 µg/mL (≈ 126 µM) in assay [10], 32 µg/mL (≈ 62.8 µM) in [11] and 16 µg/mL (≈ 31.4 µM) in assay [13]. Also, the pIC50 in [5] was 5.03. Further, the inhibition result in assay [6] was “inactive”. Also, the MIC50 in assay [8] stood at 16 µg/mL (≈ 31.4 µM); in [12] it was 32 µg/mL (≈ 62.8 µM); in [14] it was 16 µg/mL (≈ 31.4 µM). The results for the MIC90 in [8], in assay [12] and in [14] were 28.8 µg/mL (≈ 56.5 µM), 60.6 µg/mL (≈ 119 µM) and 29.4 µg/mL (≈ 57.7 µM), respectively.
On to `CCCN1CCN(c2ccc3nc(-c4ccc5nc(-c6ccc(OC)c(OC)c6)[nH]c5c4)[nH]c3c2)CC1`, for which the MBC was 4 µg/mL (≈ 8.05 µM) in [1]; 16 µg/mL (≈ 32.2 µM) in assay [2]; 16 µg/mL (≈ 32.2 µM) in assay [3]; 8 µg/mL (≈ 16.1 µM) in assay [4]; 4 µg/mL (≈ 8.05 µM) in assay [7]; 16 µg/mL (≈ 32.2 µM) in assay [9]. For the same compound, the MBC in [10] came out at 16 µg/mL (≈ 32.2 µM); in assay [11], 8 µg/mL (≈ 16.1 µM); in assay [13], 8 µg/mL (≈ 16.1 µM). For the same compound, the negative-log IC50 (pIC50) in assay [5] was 5.52. Moreover, the inhibition result in assay [6] was “Active”. For the same compound, the MIC50 in [8] is 4 µg/mL (≈ 8.05 µM); in assay [12], 8 µg/mL (≈ 16.1 µM); in assay [14] it was 8 µg/mL (≈ 16.1 µM). The MIC90 in assay [8] stood at 7.5 µg/mL (≈ 15.1 µM); in [12] it was 14.8 µg/mL (≈ 29.8 µM); in [14], 15.2 µg/mL (≈ 30.6 µM).

The record behind these values is ChEMBL document CHEMBL3286094, “Synthesis and biological evaluation of novel bisbenzimidazoles as Escherichia coli topoisomerase IA inhibitors and potential antibacterial agents” (J Med Chem, 2014).
